# Screening results (PubChem BioAssay)
# RGS4 act: RGS4 potentiation or activation; 310,000 tested, 0.92% active; HEK293 M3R/inducible RGS4, carbachol calcium flux Fluo4; hits give low values; B-score at 10 µM;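 active means B-score of the integrated calcium signal more than 4 SD below the library mean, with starting fluorescence not abnormally high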;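 further: negative B-score means reduced calcium response which marks RGS4 activation or potentiation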
#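 System – HEK293 FlpIn-TREx cells, stable M3R, doxycycline-inducible RGS4 · Reagent – ECmax carbachol challenge · Times – compound preincubation 20 min at room temperature before agonist · Technique – Fluo4 fluorescence kinetic imaging of calcium · Measure – B score of integrated Fluo4 ratio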
# MrgX1 ag: human MrgX1 receptor agonism, primary screen; 310,000 tested, 0.44% active; B-score at 10 µM; AID 588627; Q96LB2; MrgX1-HEK293 cells, Fluo-4 calcium fluorescence, agonist mode; hits give high values;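 active means calcium response B-score plate-corrected fluorescence ratio at least 3 library SD, with starting fluorescence B-score inside 5 SD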
# Target sequence (Q96LB2 whole entry, looked up): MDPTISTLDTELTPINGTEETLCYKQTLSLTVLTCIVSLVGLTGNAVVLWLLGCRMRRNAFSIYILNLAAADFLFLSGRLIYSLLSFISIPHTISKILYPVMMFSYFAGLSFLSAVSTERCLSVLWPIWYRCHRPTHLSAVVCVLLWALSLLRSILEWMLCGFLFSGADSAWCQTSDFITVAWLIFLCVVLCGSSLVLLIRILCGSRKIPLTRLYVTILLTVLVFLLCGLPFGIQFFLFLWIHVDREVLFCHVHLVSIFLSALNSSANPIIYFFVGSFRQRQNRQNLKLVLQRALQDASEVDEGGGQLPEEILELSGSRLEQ
#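 Material: MrgX1-expressing HEK293 cells / Dosing: compound as first of three additions / Incubation: overnight seeding, then 1 h dark dye loading / Signal: Fluo-4 NW calcium fluorescence / Evaluation: B-scored fluorescence response ratio / Benchmarks: positive and negative control wells on each plate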
# MrgX1 PAM: allosterically activates human MrgX1 receptor signaling; Q96LB2; MrgX1-HEK293, Fluo-4 calcium flux, FDSS; hits give high values; B-score at 10 µM; 310,000 tested, 0.63% active; AID 588675;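 active means plate-corrected calcium response at least 3 library SD above typical, normal starting fluorescence, not activating the receptor alone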;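 further: compound read alongside a low EC10 to EC30 dose of BAM8-22 agonist; peak minus trough fluorescence over baseline measured at the second addition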
# MrgX1 antag: antagonists of human MrgX1 receptor | 310,000 tested, 1.3% active | B-score at 10 µM | AID 588676 | MRGX1-HEK293 calcium flux, Fluo-4, BAM8-22 antagonism; hits give low values;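 active means calcium-response B-score plate-corrected more than 3 library SD below zero, starting fluorescence within 5 deviations, no agonist response on first addition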;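 further: peak minus trough fluorescence over baseline after final BAM8-22 challenge near maximal dose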
# RGS4 inh: human RGS4 inhibition; P49798; HEK293 M3R/RGS4 inducible, Fluo-4 calcium flux; hits give high values; triggered by carbachol at its EC20; B-score at 10 µM; 310,000 tested, 0.45% active;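 active means B-score, a plate-corrected calcium signal, over three deviations above library mean, with baseline fluorescence within five deviations of library mean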;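 further: RGS4 expression induced by doxycycline in cells with stable M3 receptor; B-score is computed from the integrated fluorescence ratio over baseline after carbachol; higher B-score means a larger calcium signal and so more RGS4 inhibition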
# Target sequence (P49798 whole entry, looked up): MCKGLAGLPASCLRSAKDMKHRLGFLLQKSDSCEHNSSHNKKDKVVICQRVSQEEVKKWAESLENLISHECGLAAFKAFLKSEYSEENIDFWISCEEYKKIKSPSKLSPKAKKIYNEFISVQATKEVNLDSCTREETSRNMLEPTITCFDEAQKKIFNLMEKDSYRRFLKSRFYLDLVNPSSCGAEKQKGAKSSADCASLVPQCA
# Starred values were filed as active, the others as inactive; i = inactive; nt = no result shown. Sampled rows, rich in hits. Any-hit rate of the full collection: about 3.5%.
SMILES,RGS4 act,MrgX1 ag,MrgX1 PAM,MrgX1 antag,RGS4 inh
CCCCCCCN(C(=O)CCl)c1ccccc1C,i,i,i,i,i
Cc1ccc(C2C(C#N)=C(N)SC(N)=C2C#N)c(C)c1,i,52.2*,i,i,i
Cc1c(CCOC(=O)CC23CC4CC(CC(C4)C2)C3)sc[n+]1CC(=O)c1ccc(Br)cc1,-7.46*,i,i,i,i
Cc1ccc(OCC(=O)Nc2ccc(-c3nc4ncccc4o3)cc2)c(C)c1,i,i,i,i,i
O=C(Nc1ccon1)c1ccc(Cl)s1,i,i,i,i,i
CCCCCOP(=O)(c1ccccc1)c1ccccc1,i,i,i,i,i
Cc1ccc(S(=O)(=O)/N=C(/Sc2ccccc2C(=O)O)c2ccccc2)cc1,i,i,i,i,i
O=C(NN1C(=O)/C(=C/C=C/c2ccco2)SC1=S)c1ccccc1O,i,i,i,-4.62*,i
O=C(c1ccccc1)c1c2c(cc3sc4ccccc4[n+]13)-c1cccc3cccc-2c13,nt,i,i,-8.81*,nt
COc1ccc([N+](=O)[O-])cc1NC(=O)C(C)OC(=O)c1ccccn1 (centres undefined),i,i,i,i,i
O=C(NCc1ccccc1Cl)/C(=C\c1cccnc1)NC(=O)c1ccccc1,i,i,i,i,i
CCOC(=O)c1sc(=NC(=O)CCSc2ccccc2)n(C)c1C,i,i,i,i,i
Cc1ccc(C(C)C)c(OCc2nn(CC(=O)c3ccc(Cl)cc3)c3[n+]2CCCCC3)c1,-7.37*,i,i,i,i
O=C1NCCCc2c1oc1ccc(O)cc21,i,i,i,i,i
S=C1N(c2ccccc2)C(c2ccc(Cl)cc2)N2CCCN12 (centres undefined),-7.24*,i,i,i,i
Cc1ccc(-n2c(CSc3nc(C)cc(C)n3)nnc2SCC(=O)NCc2ccco2)cc1,i,i,i,-6.63*,i
N/C(=N\OC(=O)c1cccs1)c1ccc(Cl)cc1,i,i,i,-5.81*,i
Nc1nnc(Cc2ccc(Cl)cc2)s1,i,i,i,i,i
Cc1nc(-c2ccc(NC(=O)C3CC3)cc2)cs1,i,i,i,i,i
Cc1ccccc1OCc1nnc(SCC(=O)Nc2ccc(N3CCOCC3)cc2)n1C,i,i,i,i,i
NC(=O)CSCc1nc2ccccc2s1,i,i,i,i,i
Cc1ccc(CNC(=O)C2CCC(=O)N2Cc2ccc(C)cc2)cc1 (centres undefined),i,i,i,i,i
S=C(NCc1cccs1)Nc1ccccc1Cl,i,i,i,i,i
COCCN1CCN(C(=O)c2ccc3nc(Cc4ccc(OC)c(OC)c4)oc3c2)CC1,i,i,i,-5.9*,i
CN(C)S(=O)(=O)n1cc(/C=C(\NC(=O)c2ccccc2F)C(=O)NCCCn2ccnc2)c2ccccc21,-9.64*,nt,nt,nt,i
SMILES,RGS4 act,MrgX1 ag,MrgX1 PAM,MrgX1 antag,RGS4 inh
O=S1(=O)N=C(N2CCc3ccccc3C2)c2ccccc21,-7.41*,i,i,i,i
NC(=O)COC(=O)c1c2c(nc3ccccc13)CCCC2,i,i,i,i,i
O=C(COC(=O)c1n[nH]c2ccccc12)c1cccc(Br)c1,i,i,i,-5.45*,i
O=C1C=CC(=O)N1CCNc1ncc(C(F)(F)F)cc1Cl,-7.94*,nt,nt,nt,i
CCCCN(CC)CCCNC(=O)C1CCN(c2ncnc3c2sc2cccc(F)c23)CC1,-7.07*,i,i,i,i
C=C1C(=O)O[C@H]2C[C@]3(C)C([C@@H](OC(=O)/C(C)=C/C)[C@H]12)[C@](C)(O)CC[C@H]3O (some centres undefined),i,i,i,i,i
CCC(=O)Nc1ccc(Cl)c(NC(=O)c2ccccc2OC)c1,i,i,i,i,i
Brc1cccc(-c2nc3cccnc3nc2-c2cccc(Br)c2)c1,-7.03*,i,i,i,i
Cc1ccc(SCCNC(=O)c2ccc(C)c([N+](=O)[O-])c2)cc1,-7.04*,i,i,i,i
Fc1ccc(NC(=S)Nc2cccnc2)cc1,i,i,i,i,i
Cc1ccn(S(=O)(=O)c2ccc3oc(=O)ccc3c2)n1,i,i,i,i,i
CC(C)=CCOc1c2ccoc2cc2oc(=O)ccc12,i,i,i,-5.71*,i
CCC(C)Sc1nnc(CNC(=O)C23CC4CC(CC(C4)C2)C3)n1C1CCCCC1 (centres undefined),i,i,i,i,i
Cc1cc2ncn(S(=O)(=O)c3ccc(F)cc3)c2cc1C,i,i,i,i,i
Cc1ccccc1C(=O)NNc1ccc([N+](=O)[O-])cc1,i,i,i,-6.85*,i
COC(=O)c1cc(C(=O)OC)cc(N2C(=O)CC(Sc3nc(C)cc(C)n3)C2=O)c1 (centres undefined),i,i,i,i,i
O=C(NNC(=O)C1CC2CCC1C2)c1sc2ccccc2c1Cl (centres undefined),i,i,6.94*,i,i
COc1ccc(CNC(=O)C(C)n2nc(C)n3c(cc4occc43)c2=O)cc1 (centres undefined),i,i,i,-8.11*,i
O=C(/C=C/Nc1ccccc1)c1ccc(Cl)cc1Cl,i,i,i,i,i
CCCCCCOc1cccc(N)c1,i,i,i,i,i
CCc1ccc(NC(=O)CCCNC(=O)Cn2cnc3sc(C)c(C)c3c2=O)cc1,i,i,i,i,i
C#CCOCCOCCOCCNc1nc(N2CCN(C(=O)CCCCCCCCCCNC(=O)[C@H](CCCCN)n3cc(CCO)nn3)CC2)nc(N2CCN(C(=O)CCCCCCCCCCNC(=O)[C@H](CCCN=C(N)N)n3cc(C[C@@H](C)CC)nn3)CC2)n1,nt,153*,i,i,nt
CC1CCC(=C(C#N)C(=O)Nc2cccc(Cl)c2)CC1 (centres undefined),i,i,i,i,i
N#CC1=C(N)SC(N)=C(C#N)C1c1c(Cl)cccc1Cl,i,42*,i,i,i
CC1(c2nnc(-c3ccc(Cl)cc3)o2)CC(c2cccc(Cl)c2)=NO1 (centres undefined),i,i,i,-5.86*,i
O=C(CSc1ccccn1)Nc1nonc1[N+](=O)[O-],i,37.9*,i,i,i
Cc1c2cnn(CC(=O)NCCCN3CC(C)CC(C)C3)c(=O)c2c(C)n1Cc1ccccc1Cl (centres undefined),i,i,i,-6.89*,i
